Source: ChEMBL document CHEMBL3352402, “Pharmacological evaluation and docking studies of α,β-unsaturated carbonyl based synthetic compounds as inhibitors of secretory phospholipase A₂, cyclooxygenases, lipoxygenase and proinflammatory cytokines” (Bioorg Med Chem, 2014)
Calls of active or inactive are those of the source. The calls are words filed in the database; no cut-off is given here.

Legend:
[1] = Inhibition of sPLA2-V (unknown origin) using substrate 1,2-bis(heptanoylthio)-glycerophosphocholine by Ellman's method based photometric assay; design: species or system Homo sapiens
[2] = target: T1, Prostaglandin G/H synthase 1 (Ovis aries, UniProt P05979); assay: Inhibition of ovine COX1 using arachidonic acid substrate assessed as PGE2 production ELISA method after 2 mins
T1 sequence (P05979 whole entry): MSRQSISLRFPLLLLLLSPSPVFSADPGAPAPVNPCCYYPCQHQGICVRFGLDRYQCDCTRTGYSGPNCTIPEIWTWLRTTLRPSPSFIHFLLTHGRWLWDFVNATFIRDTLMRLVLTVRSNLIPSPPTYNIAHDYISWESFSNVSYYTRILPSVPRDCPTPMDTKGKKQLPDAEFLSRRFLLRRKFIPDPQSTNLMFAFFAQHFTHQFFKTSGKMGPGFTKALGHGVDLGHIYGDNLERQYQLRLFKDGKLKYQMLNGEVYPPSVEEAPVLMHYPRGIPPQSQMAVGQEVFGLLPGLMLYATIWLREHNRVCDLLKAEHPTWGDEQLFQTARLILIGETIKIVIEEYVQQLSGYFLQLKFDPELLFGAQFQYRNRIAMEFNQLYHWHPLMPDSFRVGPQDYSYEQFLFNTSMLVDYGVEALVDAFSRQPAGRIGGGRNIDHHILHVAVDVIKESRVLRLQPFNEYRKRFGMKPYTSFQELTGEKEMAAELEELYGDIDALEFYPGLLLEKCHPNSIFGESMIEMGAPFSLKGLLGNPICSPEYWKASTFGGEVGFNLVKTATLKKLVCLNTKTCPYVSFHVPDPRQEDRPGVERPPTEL

Lipoxygenase = Lipoxygenase (Glycine max, UniProt Q39829); assay: (§1) Inhibition of soybean lipoxygenase after 5 mins by colorimetric assay
In short: (§2)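 Purified soybean lipoxygenase resuspended in 0.1 M Tris-HCl, pH 7. Enzyme plus test sample was started with substrate (dissolved in KOH, diluted to 1 mM) at room temperature for 5 min. Chromogen was added for 5 min to stop the reaction, then absorbance read at 490 nm. Activity is relative to enzyme plus substrate alone.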

[3] = target: Lipoxygenase (Glycine max) (UniProt Q39829); assay: as §1; in short: as §2
[4] = target: Lipoxygenase (Glycine max) (UniProt Q39829); assay: Inhibition of soybean lipoxygenase at 40 ug/mL after 5 mins by colorimetric assay
[5] = target: T2, Prostaglandin G/H synthase 2 (Homo sapiens, UniProt P35354); assay: Inhibition of human recombinant COX2 using arachidonic acid substrate assessed as PGE2 production ELISA method after 2 mins
T2 sequence (P35354 whole entry): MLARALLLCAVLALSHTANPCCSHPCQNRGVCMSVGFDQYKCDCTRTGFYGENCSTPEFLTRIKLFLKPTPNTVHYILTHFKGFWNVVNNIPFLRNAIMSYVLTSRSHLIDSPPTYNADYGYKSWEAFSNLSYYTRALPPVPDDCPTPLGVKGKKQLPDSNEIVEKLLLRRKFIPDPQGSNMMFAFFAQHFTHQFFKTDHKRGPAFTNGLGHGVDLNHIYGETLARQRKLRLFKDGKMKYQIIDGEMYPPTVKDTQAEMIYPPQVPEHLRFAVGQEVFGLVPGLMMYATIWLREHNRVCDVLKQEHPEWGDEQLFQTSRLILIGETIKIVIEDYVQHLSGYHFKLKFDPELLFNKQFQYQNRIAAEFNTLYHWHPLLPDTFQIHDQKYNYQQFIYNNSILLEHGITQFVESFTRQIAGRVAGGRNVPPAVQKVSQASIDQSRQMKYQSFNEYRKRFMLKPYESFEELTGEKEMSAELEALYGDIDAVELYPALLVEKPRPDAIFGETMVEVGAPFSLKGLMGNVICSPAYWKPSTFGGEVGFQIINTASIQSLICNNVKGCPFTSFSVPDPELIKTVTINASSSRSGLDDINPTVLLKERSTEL

RAW264.7 [6] = assay: Inhibition of TNFalpha expression in mouse RAW264.7 cells at 10 uM per-treated with compound for 2 hrs before LPS challenge for 22 hrs by ELISA method; assay type: functional
RAW264.7 [7] = assay: Immunostimulatory activity in mouse RAW264.7 cells assessed as stimulation of IL6 release at 10 uM per-treated with compound for 2 hrs before LPS challenge for 22 hrs by ELISA method; assay type: functional, cell-based
In short: (§3)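 RAW 264.7 macrophages grown in DMEM with 10% heat-inactivated FBS and 1% Pen Strep, 37°C, 5% CO2. Pretreated 2 h with compound (10 µM) or vehicle, then LPS (0.5 µg/ml, in PBS) 22 h. Medium was centrifuged and cytokine measured by mouse ELISA. Levels were normalized to total protein of the cell pellet and expressed as percent of LPS control. Triplicates, mean ± SEM.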

RAW264.7 [8] = assay: Immunostimulatory activity in mouse RAW264.7 cells assessed as stimulation of TNFalpha expression at 10 uM per-treated with compound for 2 hrs before LPS challenge for 22 hrs by ELISA method; assay type: functional, cell-based; in short: as §3
RAW264.7 [9] = assay: Inhibition of IL6 release in mouse RAW264.7 cells at 10 uM per-treated with compound for 2 hrs before LPS challenge for 22 hrs by ELISA method; assay type: functional; in short: as §3

IC50 [1] | IC50 [2] | IC50 (Lipoxygenase) | inhibition [3] | inhibition [4] | IC50 [5] | Compound | inhibition at 10 µM (RAW264.7 [6]) | Activity (RAW264.7 [7]) | Activity (RAW264.7 [8]) | inhibition at 10 µM (RAW264.7 [9])
0.61 µM | – | – | – | – | – | C[C@@H]1C[C@H]2[C@@H]3CCC4=CC(=O)C=C[C@]4(C)[C@@]3(F)[C@@H](O)C[C@]2(C)[C@@]1(O)C(=O)CO [DEXAMETHASONE] | – | – | – | –
10.1 µM | 29.7 µM | 59.5 µM | Dose-dependent effect | 68.3% | – | COc1cc(/C=C/C(=O)CC(=O)/C=C/c2ccc(O)c(OC)c2)ccc1O [CURCUMIN] | – | – | – | –
12.6 µM | – | 83.1 µM | – | – | 17.4 µM | CCOC(OCC)c1ccc(/C=C2\CCC/C(=C\c3ccc(C(OCC)OCC)cc3)C2=O)cc1 | – | – | – | –
19.2 µM | 51.3 µM | – | – | – | 57.2 µM | O=C1/C(=C/c2ccc(N3CCCC3)cc2)CN(Cc2ccccc2)C/C1=C\c1ccc(N2CCCC2)cc1 | – | – | – | –
12.1 µM | – | – | – | – | > 100 µM | O=C1/C(=C/c2ccc(N3CCCC3)cc2)CNC/C1=C\c1ccc(N2CCCC2)cc1 | – | – | – | –
8.76 µM | – | 91 µM | – | – | 11.2 µM | CCOC(OCC)c1ccc(/C=C2\COC/C(=C\c3ccc(C(OCC)OCC)cc3)C2=O)cc1 | 73% | – | – | –
27.7 µM | 1.12 µM | 52.2 µM | 69.5% | 69.5% | 13.3 µM | CCOC(OCC)c1ccc(/C=C/C(=O)C2CCc3ccccc3C2=O)cc1 (stereo unspecified) | – | – | – | –
– | – | 9.23 µM | – | – | – | CC(Cc1ccc(O)c(O)c1)C(C)Cc1ccc(O)c(O)c1 (stereo unspecified) [NORDIHYDROGUAIARETIC ACID] | – | – | – | –
28 µM | 9.91 µM | – | – | – | 14.8 µM | CN(C)c1ccc(/C=C2\Cc3ccccc3C2=O)c([N+](=O)[O-])c1 | – | – | – | –
38.4 µM | – | – | – | – | > 100 µM | CN(C)c1ccc(/C=C2\CC/C(=C\c3ccc(N(C)C)cc3[N+](=O)[O-])C2=O)c([N+](=O)[O-])c1 | – | – | – | –
37.6 µM | 21.5 µM | – | – | – | 28 µM | CN(C)c1ccc(/C=C2\CCc3ccccc3C2=O)c([N+](=O)[O-])c1 | – | Active | – | –
17.8 µM | 3.17 µM | – | – | – | > 100 µM | CCOC(OCC)c1ccc(/C=C2\CN(Cc3ccccc3)C/C(=C\c3ccc(C(OCC)OCC)cc3)C2=O)cc1 | – | – | – | –
58.2 µM | – | – | – | – | > 100 µM | CCOC(OCC)c1ccc(/C=C2\CCc3ccccc3C2=O)cc1 | – | – | Active | –
44.1 µM | – | – | – | – | 61.2 µM | O=C(/C=C/c1ccc(N2CCCC2)cc1)C1CCc2ccccc2C1=O (stereo unspecified) | – | Active | – | –
19.2 µM | 3.22 µM | 210 µM | – | – | 31.5 µM | CCOC(OCC)c1ccc(/C=C/C(=O)/C=C/c2ccc(C(OCC)OCC)cc2)cc1 | – | – | – | 76%
11.2 µM | 69.2 µM | – | – | – | > 100 µM | CN1C/C(=C\c2ccc(N3CCCC3)cc2)C(=O)/C(=C/c2ccc(N3CCCC3)cc2)C1 | – | – | – | –
37.3 µM | 2.22 µM | – | – | – | 19.3 µM | CCOC(OCC)c1ccc(/C=C2\Cc3ccccc3C2=O)cc1 | – | – | – | –

IC50 [1] | IC50 [2] | IC50 (Lipoxygenase) | inhibition [3] | inhibition [4] | IC50 [5] | Compound | inhibition at 10 µM (RAW264.7 [6]) | Activity (RAW264.7 [7]) | Activity (RAW264.7 [8]) | inhibition at 10 µM (RAW264.7 [9])
67.3 µM | – | – | – | – | 54.6 µM | O=C1/C(=C/c2ccc(N3CCCC3)cc2)Cc2ccccc21 | – | Active | Active | –
15.2 µM | 39.4 µM | – | – | – | > 100 µM | O=C1/C(=C/c2ccc(N3CCCC3)cc2)COC/C1=C\c1ccc(N2CCCC2)cc1 | – | – | – | –
4.19 µM | 0.67 µM | 39.5 µM | – | – | 7.88 µM | CN(C)c1ccc(/C=C2\CNC/C(=C\c3ccc(N(C)C)cc3[N+](=O)[O-])C2=O)c([N+](=O)[O-])c1 | 73% | – | – | 76%
54.2 µM | 33.5 µM | – | – | – | > 100 µM | O=C1/C(=C/c2ccc(N3CCCC3)cc2)CCc2ccccc21 | – | – | – | –
29.3 µM | 49.3 µM | – | – | – | 69.8 µM | O=C(/C=C/c1ccc(N2CCCC2)cc1)/C=C/c1ccc(N2CCCC2)cc1 | – | – | – | –
28.3 µM | 33.5 µM | – | – | – | 54.3 µM | O=C1/C(=C/c2ccc(N3CCCC3)cc2)CCC/C1=C\c1ccc(N2CCCC2)cc1 | – | – | – | –
55.7 µM | 37.8 µM | – | – | – | 46.2 µM | O=C1/C(=C/c2ccc(N3CCCC3)cc2)CC/C1=C\c1ccc(N2CCCC2)cc1 | – | – | Active | –
– | – | – | – | – | 14.8 µM | CCOC(OCC)c1ccc(/C=C2\CC/C(=C\c3ccc(C(OCC)OCC)cc3)C2=O)cc1 | – | – | – | –
4.21 µM | – | 65.6 µM | – | 67.6% | 38.2 µM | CCOC(OCC)c1ccc(/C=C2\CN(C)C/C(=C\c3ccc(C(OCC)OCC)cc3)C2=O)cc1 | 73% | – | – | 76%
7.79 µM | 0.72 µM | 44.7 µM | – | – | 18.6 µM | CN(C)c1ccc(/C=C2\COC/C(=C\c3ccc(N(C)C)cc3[N+](=O)[O-])C2=O)c([N+](=O)[O-])c1 | 73% | – | – | 76%
22.2 µM | 29.3 µM | 157 µM | – | – | 37.7 µM | CN(C)c1ccc(/C=C/C(=O)C2CCc3ccccc3C2=O)c([N+](=O)[O-])c1 (stereo unspecified) | – | – | – | –
2.19 µM | 1.22 µM | 38.3 µM | – | – | 9.12 µM | CN1C/C(=C\c2ccc(N(C)C)cc2[N+](=O)[O-])C(=O)/C(=C/c2ccc(N(C)C)cc2[N+](=O)[O-])C1 | 91% | – | – | 91%
7.14 µM | – | 88.4 µM | – | – | 27.7 µM | CCOC(OCC)c1ccc(/C=C2\CNC/C(=C\c3ccc(C(OCC)OCC)cc3)C2=O)cc1 | 91% | – | – | 91%
18.2 µM | 3.96 µM | 103 µM | – | – | 15 µM | CN(C)c1ccc(/C=C/C(=O)/C=C/c2ccc(N(C)C)cc2[N+](=O)[O-])c([N+](=O)[O-])c1 | – | – | – | 76%
11.2 µM | 0.42 µM | 29.3 µM | – | – | > 100 µM | CN(C)c1ccc(/C=C2/CCC/C(=C\c3ccc(N(C)C)cc3[N+](=O)[O-])C2=O)c([N+](=O)[O-])c1 | – | – | – | –
15.2 µM | 14.6 µM | 211 µM | – | – | 19.2 µM | CN(C)c1ccc(/C=C2\CN(Cc3ccccc3)C/C(=C\c3ccc(N(C)C)cc3[N+](=O)[O-])C2=O)c([N+](=O)[O-])c1 | – | – | – | –
